A short description of data set [1]: Cytotoxicity against rat IEC-6 cells assessed as survival at 10 uM by MTT assay. In kind it is cell-based. To be noted: read-out: Survival.
For data set [2], the target named is T1, X-box-binding protein 1 (Rattus norvegicus) (UniProt Q9R1S4).
T1 sequence (whole entry): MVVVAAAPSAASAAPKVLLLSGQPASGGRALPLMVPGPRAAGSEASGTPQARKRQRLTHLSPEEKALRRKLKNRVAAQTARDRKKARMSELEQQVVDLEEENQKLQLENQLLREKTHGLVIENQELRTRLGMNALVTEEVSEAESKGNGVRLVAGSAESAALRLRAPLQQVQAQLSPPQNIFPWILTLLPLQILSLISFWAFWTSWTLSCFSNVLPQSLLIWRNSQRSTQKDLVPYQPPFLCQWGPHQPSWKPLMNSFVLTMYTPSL
Nature of the data set: Activation of XBP1 in rat IEC-6 cells assessed as transcriptional activity at 10 uM measured after 48 hrs by dual luciferase reporter gene assay relative to con 2. In kind it is cell-based. In outline: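 XBP1 transcriptional activity read by dual luciferase reporter in growth-phase IEC-6 cells (5 × 10⁴ cells/well). Cells had 4 h plasmid transfection at 37 °C, 5% CO₂, then were coincubated 48 h with compound at 10 μM. Con 1 served as background contrast and con 2 as the pGL3-basic vector control.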

For data set [3], the target named is T2, X-box-binding protein 1 (Rattus norvegicus, UniProt Q9R1S4).
T2 sequence (Q9R1S4 whole entry): T1 sequence (whole entry)
Description: Activation of XBP1 in rat IEC-6 cells assessed as transcriptional activity measured after 48 hrs by dual luciferase reporter gene assay. In kind it is cell-based. To be noted: for pEC50: read-out: EC50. The method in brief: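 Dose–effect version of the IEC-6 XBP1 dual luciferase reporter assay. Cells (5 × 10⁴/well) had 4 h plasmid transfection at 37 °C, 5% CO₂, then 48 h coincubation with compound; EC₅₀ was taken from the dose–effect relationship.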

Data set [4] deals with Mus musculus. Description: Antiulcerative activity in DSS-induced C57BL/6J mouse model of acute ulcerative colitis assessed as inhibition of disease activity index at 200 mg/kg, po measured over 7 days relative to control. The class given is functional. To be noted: 168 h. In outline: (§1)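 Disease activity index (DAI) was scored in DSS-induced acute UC C57bl/6j mice (n = 8/group) given oral compound at 200 mg/kg or SASP at 300 mg/kg over 7 days. Inhibition ratio (IR %) is reported relative to the DSS model group.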

In data set [5] the test system is Mus musculus. Nature of the data set: Antiulcerative activity in DSS-induced C57BL/6J mouse model of acute ulcerative colitis assessed as colon macroscopic damage index at 200 mg/kg, po measured over 7 days (reference value: 4.63 +/- 0.52). The class given is functional.
Data set [6] deals with Mus musculus. Nature of the data set: Antiulcerative activity in DSS-induced C57BL/6J mouse model of acute ulcerative colitis assessed as body weight loss at 200 mg/kg, po measured over 7 days (reference value: 18%). The class given is functional.
Data set [7] has as its system Mus musculus. Description: Antiulcerative activity in DSS-induced C57BL/6J mouse model of acute ulcerative colitis assessed as improvement in colon lesion at 200 mg/kg, po measured over 7 days by microscopic analysis. In kind it is functional, organism-based. In outline:
(§2)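 At the end of the 7-day DSS acute UC trial in C57bl/6j mice (oral 200 mg/kg; SASP 300 mg/kg; normal and model groups), colon tissue was examined microscopically after HE staining at ×200 for histopathological change.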

The test system of data set [8] is Mus musculus. Description: Antiulcerative activity in DSS-induced C57BL/6J mouse model of acute ulcerative colitis assessed as colon contracture at 200 mg/kg, po measured over 7 days (reference value: 37 %). The class given is functional. The method in brief:
(§3)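 Acute DSS colitis in C57bl/6j mice (n = 8/group), oral dosing (200 mg/kg test, SASP 300 mg/kg), 7-day trial with normal and DSS model groups. Colon length was measured at the end of the trial, and contracture was given as percentage shortening versus normal controls.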

For data set [9], the system named is Mus musculus. Nature of the data set: Antiulcerative activity in DSS-induced C57BL/6J mouse model of acute ulcerative colitis assessed as inhibition of disease activity index at 300 mg/kg, po measured over 7 days relative to control. In kind it is functional. Conditions: 168 h. In outline:
as §1

Data set [10] has as its system Mus musculus. Nature of the data set: Antiulcerative activity in DSS-induced C57BL/6J mouse model of acute ulcerative colitis assessed as body weight loss at 300 mg/kg, po measured over 7 days (reference value: 18%). In kind it is functional.
The test system of data set [11] is Mus musculus. Nature of the data set: Antiulcerative activity in DSS-induced C57BL/6J mouse model of acute ulcerative colitis assessed as partial disappearance of inflammatory edema at 300 mg/kg, po measured over 7 days by microscopic analysis.
Data set [12] deals with Mus musculus. Description: Antiulcerative activity in DSS-induced C57BL/6J mouse model of acute ulcerative colitis assessed as colon macroscopic damage index at 300 mg/kg, po measured over 7 days (reference value: 4.63 +/- 0.52). In kind it is functional.
For data set [13], the system named is Mus musculus. Nature of the data set: Antiulcerative activity in DSS-induced C57BL/6J mouse model of acute ulcerative colitis assessed as colon contracture at 300 mg/kg, po measured over 7 days (reference value: 37 %). In kind it is functional. The method in brief:
as §3

Data set [14] deals with Mus musculus. Description: Antiulcerative activity in DSS-induced C57BL/6J mouse model of acute ulcerative colitis assessed as regular arrangement of IEC cells at 200 mg/kg, po measured over 7 days by microscopic analysis. The class given is functional, organism-based. In outline:
as §2

pEC50: −log10 of the molar value. Calls of active or inactive are those of the source. No cut-off for these calls is given here.

Consider `Fc1ccc(/N=c2/c3c4c(ccc3cc3n2CCc2cc5c(cc2-3)OCO5)OCO4)cc1`, for which the viability at 10 µM in data set [1] was in the range of 79 to 103%. Moreover, the fold change (FC) in data set [2] was greater than 1.07. Besides, the negative logarithm of the EC50 (pEC50) in data set [3] is 6.46.

As to `O=c1c2c3c(ccc2cc2n1CCc1cc4c(cc1-2)OCO4)OCO3`, in [2], the fold change (FC) was greater than 1.07. Moreover, the pEC50 in data set [3] is 7.10.

With `Brc1ccc(/N=c2/c3c4c(ccc3cc3n2CCc2cc5c(cc2-3)OCO5)OCO4)cc1`, the viability at 10 µM in data set [1] is 79 to 103%. Further, the fold change (FC) in data set [2] was greater than 1.07. In data set [3], the negative-log EC50 (pEC50) is 7.31.

Turning to `CCCCCCC(=O)/N=c1\c2c3c(ccc2cc2n1CCc1cc4c(cc1-2)OCO4)OCO3`, in data set [1], the viability at 10 µM fell in the range of 79 to 103%. In [2], the Ratio was in the range of 0.78 to 107. Further, the EC50 entry in [3] is “Not Active”.

Regarding `CCCCC(=O)/N=c1\c2c3c(ccc2cc2n1CCc1cc4c(cc1-2)OCO4)OCO3`, the viability at 10 µM in [1] fell in the range of 79 to 103%. In data set [4], the inhibition in vivo at 200 mg/kg turned out to be 33%. The figures for the Activity in [5], in data set [6] and in [8] were 2.63, 10% and 15%, respectively. For the same compound, the fold change (FC) in data set [2] was greater than 1.07. The pEC50 in [3] is 7.49. The result in data set [7] was Active.

Turning to `Clc1ccc(/N=c2/c3c4c(ccc3cc3n2CCc2cc5c(cc2-3)OCO5)OCO4)cc1`, the viability at 10 µM in data set [1] lay in the range of 79 to 103%. For the same compound, in data set [2], the fold change (FC) is greater than 1.07. The negative logarithm of the EC50 (pEC50) in [3] is 6.76.

Take `CCCCCCCC(=O)/N=c1\c2c3c(ccc2cc2n1CCc1cc4c(cc1-2)OCO4)OCO3`: the viability at 10 µM in [1] fell in the range of 79 to 103%. For the same compound, in [2], the Ratio is 0.78 to 107. In addition, the EC50 entry in data set [3] is reported as “Not Active”.

As to `O=C(O)C1=C/C(=N\Nc2ccc(S(=O)(=O)Nc3ccccn3)cc2)C=CC1=O`, the inhibition in vivo at 300 mg/kg in data set [9] stood at 18%. For the same compound, the results for the Activity in data set [10], in [12] and in data set [13] were 9%, 3.17 and 24%, respectively. Further, the result in [11] was Active.

For the compound `CCC(=O)/N=c1\c2c3c(ccc2cc2n1CCc1cc4c(cc1-2)OCO4)OCO3`, the viability at 10 µM in data set [1] is 79 to 103%. Also, in [2], the fold change (FC) was greater than 1.07. Moreover, the pEC50 in data set [3] is 6.54.

`COc1ccc(/N=c2/c3c4c(ccc3cc3n2CCc2cc5c(cc2-3)OCO5)OCO4)cc1`: the viability at 10 µM in [1] lay in the range of 79 to 103%. Besides, in data set [2], the Ratio lay in the range of 0.78 to 107. Besides, the pEC50 in data set [3] was 6.74.

As for `CCCCCC(=O)/N=c1\c2c3c(ccc2cc2n1CCc1cc4c(cc1-2)OCO4)OCO3`, in [1], the viability at 10 µM lay in the range of 79 to 103%. Moreover, the fold change (FC) in data set [2] was greater than 1.07. The pEC50 in data set [3] is 7.15.

`Cc1ccc(/N=c2/c3c4c(ccc3cc3n2CCc2cc5c(cc2-3)OCO5)OCO4)cc1`: the result in [14] was Active. Also, in [1], the viability at 10 µM was in the range of 79 to 103%. In addition, the inhibition in vivo at 200 mg/kg in data set [4] was determined as 27%. The Activity was 2.63 in data set [5], 11% in data set [6] and 9% in data set [8]. Moreover, in data set [2], the fold change (FC) is greater than 1.07. Moreover, the pEC50 in data set [3] is 7.88.

On to `CCCC(=O)/N=c1\c2c3c(ccc2cc2n1CCc1cc4c(cc1-2)OCO4)OCO3`, for which, in data set [1], the viability at 10 µM is 79 to 103%. The fold change (FC) in [2] is greater than 1.07. For the same compound, the pEC50 in [3] was 6.92.

`c1ccc(/N=c2/c3c4c(ccc3cc3n2CCc2cc5c(cc2-3)OCO5)OCO4)cc1`: in data set [1], the viability at 10 µM fell in the range of 79 to 103%. The fold change (FC) in [2] was greater than 1.07. In data set [3], the negative-log EC50 (pEC50) is 6.95.

As to `[Cl-].c1c2c(cc3c1OCO3)-c1cc3ccc4c(c3c[n+]1CC2)OCO4` [COPTISINE CHLORIDE], in data set [1], the viability at 10 µM is 79 to 103%. Moreover, the Ratio in data set [2] fell in the range of 0.78 to 107. For the same compound, the EC50 result in [3] was “Not Active”.

As for `N=c1c2c3c(ccc2cc2n1CCc1cc4c(cc1-2)OCO4)OCO3`, in [1], the viability at 10 µM lay within 79 to 103%. Moreover, the Ratio in data set [2] fell in the range of 0.78 to 107. Also, the EC50 result in data set [3] is “Not Active”.

Take `CC(=O)/N=c1\c2c3c(ccc2cc2n1CCc1cc4c(cc1-2)OCO4)OCO3`: the viability at 10 µM in data set [1] lay in the range of 79 to 103%. Further, the fold change (FC) in [2] is greater than 1.07. Further, the pEC50 in data set [3] was 6.55.
